Holding throughout (assay type): functional
Test [1] relates to Aspergillus flavus. As to the kind of experiment: Antifungal activity against Aspergillus flavus MTCC 3306 at 0.5 mg/mL after 72 hrs by agar-well diffusion method. The conditions noted are these: MTCC 3306, 72 h, read-out: DIZ. The method in brief: (§1)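 Fungal spore suspensions made in normal saline were spread onto agar adjusted to pH 5.7, then dried 1 h at 37 °C. Wells were cut and loaded with test compounds in DMSO at different concentrations, with a DMSO control. Plates run in triplicate at 25 °C for 72 h. Read-out was inhibition zone diameter.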

Test [2] deals with Escherichia coli. Nature of the test: Antibacterial activity against Escherichia coli ATCC 25922 at 0.5 mg/mL after 24 hrs by agar-well diffusion method. The conditions noted are these: ATCC 25922, 24 h, read-out: IZ. The method in brief: (§2)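 Well diffusion on Mueller-Hinton agar seeded with 24 h old cultures. Test compounds dissolved in DMSO at 1, 0.5 and 0.25 mg/mL. 6 mm wells were punched with a sterile cork borer, test solutions added, and plates incubated 24 h at 37 °C.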

Test [3] concerns Pseudomonas aeruginosa. Nature of the test: Antibacterial activity against Pseudomonas aeruginosa ATCC 27853 at 0.25 mg/mL after 24 hrs by agar-well diffusion method. Particulars: ATCC 27853, 24 h, read-out: IZ. The method in brief:
as §2
On the technique in general: Agar diffusion results depend on both activity and mobility in agar.

In test [4] the test system is Pseudomonas aeruginosa. As to the kind of experiment: Antibacterial activity against Pseudomonas aeruginosa ATCC 27853 at 0.5 mg/mL after 24 hrs by agar-well diffusion method. Particulars: ATCC 27853, 24 h, read-out: IZ. The method in brief:
as §2

Test [5] relates to Escherichia coli. As to the kind of experiment: Antibacterial activity against Escherichia coli ATCC 25922 at 0.25 mg/mL after 24 hrs by agar-well diffusion method. The conditions noted are these: ATCC 25922, 24 h, read-out: IZ. The method in brief:
as §2

The test system of test [6] is Aspergillus flavus. As to the kind of experiment: Antifungal activity against Aspergillus flavus MTCC 3306 at 1 mg/mL after 72 hrs by agar-well diffusion method. Particulars: MTCC 3306, 72 h, read-out: DIZ. The method in brief:
as §1

Test [7] concerns Candida albicans. Nature of the test: Antifungal activity against Candida albicans MTCC 3017 at 0.5 mg/mL after 72 hrs by agar-well diffusion method. The conditions noted are these: MTCC 3017, 72 h, read-out: DIZ. The procedure, abridged: as §1
Test [8] is described as follows: Antifungal activity against Chrysosporium keratinophilum MTCC 2827 at 1 mg/mL after 72 hrs by agar-well diffusion method. The method in brief: as §1
Test [9] can be described thus: Antifungal activity against Chrysosporium keratinophilum MTCC 2827 at 0.5 mg/mL after 72 hrs by agar-well diffusion method. The method in brief: as §1
Test [10] has as its system Candida albicans. Nature of the test: Antifungal activity against Candida albicans MTCC 3017 at 0.25 mg/mL after 72 hrs by agar-well diffusion method. Particulars: MTCC 3017, 72 h, read-out: DIZ. The method in brief: as §1
The subject of test [11] is Radical scavenging activity. Nature of the test: Antioxidant activity assessed as DPPH free radical scavenging activity at 100 uM after 30 mins. The procedure, abridged:
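Sample brought to 1 mL with MeOH and mixed with 3 mL fresh 0.1 mM DPPH. Kept 30 min in the dark, then absorbance read at 517 nm. A DPPH control without sample was included. Scavenging (%) = [(Abs control − Abs sample)/Abs control] × 100.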
A general note: The DPPH test is a chemical assay of radical scavenging.

The test system of test [12] is Aspergillus flavus. Nature of the test: Antifungal activity against Aspergillus flavus MTCC 3306 at 0.25 mg/mL after 72 hrs by agar-well diffusion method. The conditions noted are these: MTCC 3306, 72 h, read-out: DIZ. The procedure, abridged:
as §1

For test [13], the system named is Staphylococcus aureus. As to the kind of experiment: Antibacterial activity against Staphylococcus aureus ATCC 25923 at 1 mg/mL after 24 hrs by agar-well diffusion method. The conditions noted are these: ATCC 25923, 24 h, read-out: IZ. The procedure, abridged: as §2
A short description of test [14]: Antifungal activity against Chrysosporium keratinophilum MTCC 2827 at 0.25 mg/mL after 72 hrs by agar-well diffusion method. The method in brief: as §1
Test [15] has as its system Escherichia coli. Nature of the test: Antibacterial activity against Escherichia coli ATCC 25922 at 1 mg/mL after 24 hrs by agar-well diffusion method. Particulars: ATCC 25922, 24 h, read-out: IZ. The procedure, abridged:
as §2

The subject of test [16] is Candida albicans. As to the kind of experiment: Antifungal activity against Candida albicans MTCC 3017 at 1 mg/mL after 72 hrs by agar-well diffusion method. The conditions noted are these: MTCC 3017, 72 h, read-out: DIZ. The method in brief:
as §1

In test [17] the test system is Pseudomonas aeruginosa. Nature of the test: Antibacterial activity against Pseudomonas aeruginosa ATCC 27853 at 1 mg/mL after 24 hrs by agar-well diffusion method. The conditions noted are these: ATCC 27853, 24 h, read-out: IZ. The procedure, abridged:
as §2

The test system of test [18] is Staphylococcus aureus. Nature of the test: Antibacterial activity against Staphylococcus aureus ATCC 25923 at 0.25 mg/mL after 24 hrs by agar-well diffusion method. Particulars: ATCC 25923, 24 h, read-out: IZ. The method in brief: as §2
Test [19] has as its system Staphylococcus aureus. Nature of the test: Antibacterial activity against Staphylococcus aureus ATCC 25923 at 0.5 mg/mL after 24 hrs by agar-well diffusion method. Particulars: ATCC 25923, 24 h, read-out: IZ. The method in brief:
as §2

On to `COC(=O)C1=C(C)NC(C)=C(C(=O)OC)C1c1c[nH]nc1-c1ccc(Cl)cc1Cl`, for which the zone of inhibition at 500 µg/mL in the test on Aspergillus flavus [1] was 2 mm; in the test with Escherichia coli [2], 3 mm; in the test on Pseudomonas aeruginosa [4] it was 4 mm; with Candida albicans [7], 0 mm; in the test on Staphylococcus aureus [19], 3 mm. For the same molecule, the zone of inhibition at 250 µg/mL in the test on Pseudomonas aeruginosa [3] turned out to be 2 mm; in the test on Escherichia coli [5], 2 mm; in the test on Candida albicans [10], 0 mm; in the test on Aspergillus flavus [12], 0 mm; with Staphylococcus aureus [18], 2 mm. In addition, the zone of inhibition at 1000 µg/mL in the test on Aspergillus flavus [6] came out at 3 mm; in the test on Staphylococcus aureus [13], 6 mm; in the test on Escherichia coli [15], 6 mm; with Candida albicans [16] it was 3 mm; in the test on Pseudomonas aeruginosa [17] it was 8 mm. The inhibition zone (IZ) was 5 mm in test [8], 1 mm in test [9] and 0 mm in test [14]. Further, the Activity in test [11] is 35.2%.

Turning to `CCOC(=O)C1=C(C)NC(C)=C(C(=O)OCC)C1c1c[nH]nc1-c1ccc(OC)cc1`, the zone of inhibition at 500 µg/mL in the test with Aspergillus flavus [1] turned out to be 1 mm; with Escherichia coli [2], 8 mm; in the test with Pseudomonas aeruginosa [4], 7 mm; with Candida albicans [7], 1 mm; with Staphylococcus aureus [19], 8 mm. Besides, the zone of inhibition at 250 µg/mL in the test on Pseudomonas aeruginosa [3] is 5 mm; in the test on Escherichia coli [5], 5 mm; with Candida albicans [10], 2 mm; in the test with Aspergillus flavus [12] it was 0 mm; in the test with Staphylococcus aureus [18], 6 mm. Moreover, the zone of inhibition at 1000 µg/mL stood at 2 mm with Aspergillus flavus [6]; 13 mm in the test on Staphylococcus aureus [13]; 12 mm with Escherichia coli [15]; 3 mm in the test on Candida albicans [16]; 10 mm with Pseudomonas aeruginosa [17]. The inhibition zone (IZ) turned out to be 3 mm in test [8], 2 mm in test [9] and 0 mm in [14]. Further, the Activity in test [11] was found to be 30.3%.

As to `CCOC(=O)C1=C(C)NC(C)=C(C(=O)OCC)C1c1c[nH]nc1-c1ccc(Cl)cc1Cl`, the zone of inhibition at 500 µg/mL in the test with Aspergillus flavus [1] is 2 mm; in the test on Escherichia coli [2], 4 mm; in the test on Pseudomonas aeruginosa [4], 9 mm; in the test on Candida albicans [7], 1 mm; with Staphylococcus aureus [19] it was 7 mm. Also, the zone of inhibition at 250 µg/mL in the test on Pseudomonas aeruginosa [3] is 7 mm; in the test on Escherichia coli [5], 2 mm; with Candida albicans [10] it was 1 mm; with Aspergillus flavus [12], 2 mm; in the test on Staphylococcus aureus [18], 5 mm. In addition, the zone of inhibition at 1000 µg/mL with Aspergillus flavus [6] is 3 mm; in the test with Staphylococcus aureus [13], 11 mm; in the test on Escherichia coli [15], 6 mm; with Candida albicans [16], 4 mm; in the test on Pseudomonas aeruginosa [17] it was 12 mm. In addition, the inhibition zone (IZ) in test [8] amounted to 4 mm; in [9] it was 2 mm; in test [14], 1 mm. In addition, the Activity in [11] was 29.2%.

As for `COC(=O)C1=C(C)NC(C)=C(C(=O)OC)C1c1c[nH]nc1-c1ccc(OC)cc1`, the zone of inhibition at 500 µg/mL in the test with Aspergillus flavus [1] worked out at 0 mm; in the test on Escherichia coli [2], 4 mm; in the test with Pseudomonas aeruginosa [4], 4 mm; in the test on Candida albicans [7], 0 mm; in the test on Staphylococcus aureus [19] it was 4 mm. The zone of inhibition at 250 µg/mL in the test on Pseudomonas aeruginosa [3] stood at 2 mm; in the test with Escherichia coli [5], 2 mm; with Candida albicans [10], 0 mm; in the test on Aspergillus flavus [12], 0 mm; in the test with Staphylococcus aureus [18] it was 2 mm. In addition, the zone of inhibition at 1000 µg/mL is 0 mm in the test on Aspergillus flavus [6]; 6 mm with Staphylococcus aureus [13]; 7 mm with Escherichia coli [15]; 0 mm in the test with Candida albicans [16]; 7 mm in the test with Pseudomonas aeruginosa [17]. For the same molecule, the inhibition zone (IZ) in test [8], in test [9] and in test [14] was 0 mm throughout. Also, the Activity in [11] amounted to 30.2%.

Consider `COC(=O)C1=C(C)NC(C)=C(C(=O)OC)C1c1c[nH]nc1-c1ccc(SC)cc1`, for which the zone of inhibition at 500 µg/mL was 0 mm in the test on Aspergillus flavus [1]; 2 mm in the test with Escherichia coli [2]; 4 mm with Pseudomonas aeruginosa [4]; 0 mm in the test on Candida albicans [7]; 3 mm in the test with Staphylococcus aureus [19]. The zone of inhibition at 250 µg/mL in the test with Pseudomonas aeruginosa [3] was determined as 3 mm; in the test on Escherichia coli [5], 1 mm; in the test with Candida albicans [10], 0 mm; in the test on Aspergillus flavus [12] it was 0 mm; in the test with Staphylococcus aureus [18], 2 mm. In addition, the zone of inhibition at 1000 µg/mL with Aspergillus flavus [6] amounted to 0 mm; in the test on Staphylococcus aureus [13] it was 6 mm; in the test on Escherichia coli [15], 4 mm; with Candida albicans [16], 0 mm; with Pseudomonas aeruginosa [17], 6 mm. The inhibition zone (IZ) in test [8], in [9] and in test [14] was 0 mm each time. Also, the Activity in [11] is 32.2%.

Regarding `CCOC(=O)C1=C(C)NC(C)=C(C(=O)OCC)C1c1c[nH]nc1-c1cc(Cl)sc1Cl`, the zone of inhibition at 500 µg/mL is 3 mm with Aspergillus flavus [1]; 10 mm in the test with Escherichia coli [2]; 12 mm in the test with Pseudomonas aeruginosa [4]; 2 mm in the test with Candida albicans [7]; 9 mm in the test on Staphylococcus aureus [19]. For the same molecule, the zone of inhibition at 250 µg/mL in the test with Pseudomonas aeruginosa [3] stood at 10 mm; with Escherichia coli [5], 8 mm; in the test on Candida albicans [10] it was 2 mm; in the test with Aspergillus flavus [12], 3 mm; in the test on Staphylococcus aureus [18], 8 mm. Further, the zone of inhibition at 1000 µg/mL with Aspergillus flavus [6] is 4 mm; in the test on Staphylococcus aureus [13], 13 mm; with Escherichia coli [15], 16 mm; in the test on Candida albicans [16] it was 5 mm; with Pseudomonas aeruginosa [17], 15 mm. Moreover, the inhibition zone (IZ) is 5 mm in test [8], 2 mm in test [9] and 2 mm in [14]. For the same molecule, in test [11], the Activity turned out to be 32%.

For `COC(=O)C1=C(C)NC(C)=C(C(=O)OC)C1c1c[nH]nc1-c1ccc(-c2ccccc2)cc1`, the zone of inhibition at 500 µg/mL with Aspergillus flavus [1] was found to be 4 mm; in the test with Escherichia coli [2], 10 mm; in the test on Pseudomonas aeruginosa [4], 8 mm; in the test on Candida albicans [7], 0 mm; in the test with Staphylococcus aureus [19], 7 mm. The zone of inhibition at 250 µg/mL with Pseudomonas aeruginosa [3] was 7 mm; in the test on Escherichia coli [5], 8 mm; in the test on Candida albicans [10], 0 mm; in the test on Aspergillus flavus [12] it was 2 mm; in the test with Staphylococcus aureus [18] it was 5 mm. In addition, the zone of inhibition at 1000 µg/mL with Aspergillus flavus [6] stood at 5 mm; with Staphylococcus aureus [13] it was 9 mm; in the test with Escherichia coli [15], 13 mm; in the test on Candida albicans [16], 0 mm; in the test with Pseudomonas aeruginosa [17] it was 10 mm. Further, the inhibition zone (IZ) in test [8] was 3 mm; in test [9], 2 mm; in test [14], 0 mm. For the same molecule, the Activity in test [11] came to 25.3%.

(Values after ChEMBL document CHEMBL1909541, “Hantzsch reaction: synthesis and characterization of some new 1,4-dihydropyridine derivatives as potent antimicrobial and antioxidant agents” (Eur J Med Chem, 2011).)
